ChEMBL document CHEMBL1149318, “(Z)- and (E)-[2-Fluoro-2-(hydroxymethyl)cyclopropylidene]methylpurines and -pyrimidines, a new class of methylenecyclopropane analogues of nucleosides: synthesis and antiviral activity” (J Med Chem, 2004)
pEC50: −log10 of the molar value.

What was measured:
[1] = tested on: Human immunodeficiency virus 1; assay: Inhibition of HIV1 LAI replication in MT2 by CPE assay; assay type: functional, organism-based; settings: Human immunodeficiency virus 1, LAI
How it was run: (§1)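 HIV-1 LAI, 100 TCID50, used to infect MT-2 (2 × 10^3) or MT-4 (3 × 10^4) cells, which are then cultured with test analogue. EC50 read by MTT assay on day 7 (MT-2) or day 5 (MT-4). Assays run in duplicate.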

[2] = Cytotoxicity against MT2 cells; assay type: cell-based; settings: human
How it was run: (§2)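 Uninfected MT-2 (2 × 10^3 cells) or MT-4 (3 × 10^4 cells) cultured with analogues. Viability read by MTT assay after day 7 (MT-2) or day 5 (MT-4). Run in duplicate.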

Human gammaherpesvirus 4 [3] = assay: Inhibition of EBV replication in H1 cells by DNA hybridization assay; assay type: functional, organism-based; settings: human gammaherpesvirus 4, H1
How it was run: (§3)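 EBV DNA hybridization assay in Daudi or H-1 cells; EC50 derived from viral DNA signal. Cytotoxicity for these EBV assays measured in CEM cells.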

[4] = Inhibition of HSV2 in Vero cells by plaque reduction assay; assay type: cell-based; settings: Chlorocebus sabaeus
How it was run: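 Plaque reduction assay in Vero cells with HSV-1 or HSV-2.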

Hepatitis B virus = assay: Inhibition of HBV replication in 2.2.15 cells by DNA hybridization assay; assay type: functional, organism-based; settings: HepG2 2.2.15
How it was run: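 HBV in 2.2.15 cells; viral DNA quantified by DNA hybridization to give EC50.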

Human betaherpesvirus 5 [5] = assay: Inhibition of HCMV Towne replication in HFF cells by plaque reduction assay; assay type: functional, organism-based; settings: Human betaherpesvirus 5, Towne
How it was run: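 Plaque reduction assay in HFF culture with HCMV Towne strain; cytotoxicity by neutral red uptake.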

CCRF-CEM = assay: Cytotoxicity against CEM cells; assay type: functional; settings: Homo sapiens
Human alphaherpesvirus 1 [6] = assay: Inhibition of HSV1 replication in BSC1 cells by ELISA; assay type: functional, organism-based; settings: Human alphaherpesvirus 1, BSC-1
How it was run: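 HSV-1 in BSC-1 cells, read by ELISA; cytotoxicity determined in KB cells.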

[7] = Cytotoxicity against Vero cells; assay type: cell-based; settings: chlorocebus sabaeus
[8] = Cytotoxicity against HFF cells by neutral red uptake assay; assay type: cell-based; settings: human
How it was run: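 Human foreskin fibroblast (HFF) cultures, as used for the HCMV assays, exposed to analogues. Cytotoxicity read by neutral red uptake.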

Human gammaherpesvirus 4 [9] = assay: Inhibition of EBV replication in Daudi cells by VCA ELISA; assay type: functional, organism-based; settings: human gammaherpesvirus 4, Daudi
How it was run: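 Viral capsid antigen (VCA) ELISA in Daudi cells; EC50 from capsid antigen signal. Cytotoxicity measured in CEM cells.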

[10] = Cytotoxicity against HFF cells; assay type: cell-based; settings: human
[11] = Cytotoxicity against Daudi cells; assay type: cell-based; settings: human
[12] = Cytotoxicity against HFF cells by visual cytotoxicity; assay type: cell-based; settings: human
How it was run: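 HFF cultures exposed to analogues. Cytotoxicity scored visually.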

Human alphaherpesvirus 1 [13] = assay: Inhibition of HSV1 in Vero cells by plaque reduction assay; settings: Human alphaherpesvirus 1, Vero
Human betaherpesvirus 5 [14] = assay: Inhibition of HCMV AD169 replication in HFF cells by CPE inhibition assay; assay type: functional, organism-based; settings: Human betaherpesvirus 5, AD169, HFF
How it was run: (§4)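 Cytopathic effect inhibition assay in HFF culture (HCMV AD169; HSV-1 and HSV-2). Cytotoxicity by neutral red uptake.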

Human gammaherpesvirus 4 [15] = assay: Inhibition of EBV replication in Daudi cells by DNA hybridization assay; assay type: functional, organism-based; settings: human gammaherpesvirus 4, Daudi; how it was run: as §3
Human alphaherpesvirus 2 = assay: Inhibition of HSV2 in HFF cells by CPE assay; assay type: functional, organism-based; settings: Human alphaherpesvirus 2, HFF; how it was run: as §4
Human alphaherpesvirus 1 [16] = assay: Inhibition of HSV1 in HFF cells by CPE assay; assay type: functional, organism-based; settings: Human alphaherpesvirus 1, HFF; how it was run: as §4
Human alphaherpesvirus 3 = assay: Inhibition of VZV replication in HFF cells by CPE assay; assay type: functional, organism-based; settings: Human alphaherpesvirus 3, HFF
Murid betaherpesvirus 1 = assay: Inhibition of MCMV replication in MFF cells by plaque reduction assay; assay type: functional, organism-based; settings: Murid betaherpesvirus 1, MFF
How it was run: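 MCMV in MEF cells by plaque reduction.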

[17] = Cytotoxicity against MFF cells; assay type: cell-based; settings: mouse
[18] = Cytotoxicity against MT4 cells; assay type: cell-based; settings: human; how it was run: as §2
[19] = tested on: Human immunodeficiency virus 1; assay: Inhibition of HIV1 LAI replication in MT4 by CPE assay; assay type: functional, organism-based; settings: Human immunodeficiency virus 1, LAI; how it was run: as §1

SMILES | pEC50 [1] | CC50 [2] | pEC50 (Human gammaherpesvirus 4 [3]) | pEC50 [4] | pEC50 (Hepatitis B virus) | pEC50 (Human betaherpesvirus 5 [5]) | CC50 (CCRF-CEM) | pEC50 (Human alphaherpesvirus 1 [6]) | CC50 [7] | CC50 [8] | pEC50 (Human gammaherpesvirus 4 [9]) | CC50 [10] | CC50 [11] | CC50 [12] | pEC50 (Human alphaherpesvirus 1 [13]) | pEC50 (Human betaherpesvirus 5 [14]) | pEC50 (Human gammaherpesvirus 4 [15]) | pEC50 (Human alphaherpesvirus 2) | pEC50 (Human alphaherpesvirus 1 [16]) | pEC50 (Human alphaherpesvirus 3) | other results
Cc1cn([C@H]2C[C@H](N=[N+]=[N-])[C@@H](CO)O2)c(=O)[nH]c1=O [ZIDOVUDINE] | 7.70 | > 10 µM | – | – | – | – | – | – | – | – | – | – | – | – | – | – | – | – | – | – | –
Nc1ccn(/C=C2/CC2(F)CO)c(=O)n1 (stereo unspecified) | < 4.00 | > 100 µM | < 4.70 | < 4.30 | < 4.70 | < 4.00 | > 100 µM | < 4.00 | > 100 µM | > 474 µM | > 6.42 | > 400 µM | > 237 µM | > 100 µM | < 4.30 | < 3.32 | 4.55 | < 4.10 | < 4.10 | 6.21 | –
Cc1cn(/C=C2/CC2(F)CO)c(=O)[nH]c1=O (stereo unspecified) | < 4.00 | > 100 µM | 5.60 | < 4.30 | < 4.70 | < 4.00 | > 100 µM | 5.60 | > 100 µM | > 442 µM | 4.29 | > 400 µM | > 221 µM | > 100 µM | < 4.30 | < 3.35 | 5.36 | < 4.10 | < 4.10 | 6.21 | –
Nc1ccn([C@@H]2CS[C@H](CO)O2)c(=O)n1 [LAMIVUDINE] | – | – | – | – | – | – | > 100 µM | – | – | – | – | – | – | – | – | – | – | – | – | – | –
Nc1ncnc2c1ncn2/C=C1/CC1(F)CO (stereo unspecified) | 4.92 | > 100 µM | 4.86 | < 4.30 | < 4.70 | 5.44 | > 100 µM | < 4.00 | > 100 µM | > 425 µM | 5.84 | > 400 µM | > 213 µM | > 100 µM | < 4.30 | 5.22 | – | < 4.10 | < 4.10 | 4.85 | pEC50 (Murid betaherpesvirus 1): 4.16; CC50 [17]: > 425 µM; CC50 [18]: > 100 µM; pEC50 [19]: 4.66
Nc1ccn(/C=C2\CC2(F)CO)c(=O)n1 (stereo unspecified) | < 4.00 | > 100 µM | < 4.70 | < 4.30 | < 4.70 | < 4.00 | > 100 µM | < 4.00 | > 100 µM | > 474 µM | 6.12 | > 400 µM | > 237 µM | > 100 µM | < 4.30 | < 3.32 | 4.02 | < 4.10 | < 4.10 | 4.83 | –
Nc1nc2c(ncn2/C=C2/CC2(F)CO)c(=O)[nH]1 (stereo unspecified) | < 4.00 | > 100 µM | < 4.70 | < 4.30 | < 4.70 | < 4.00 | > 100 µM | < 4.00 | > 100 µM | > 398 µM | 5.32 | > 400 µM | > 199 µM | > 100 µM | < 4.30 | < 4.10 | – | < 4.10 | < 4.10 | < 4.10 | –
Nc1nc2c(ncn2COC(CO)CO)c(=O)[nH]1 [GANCICLOVIR] | – | – | – | – | – | 5.68 | – | – | – | > 392 µM | – | – | – | > 100 µM | < 4.30 | 5.66 | – | – | – | – | –
Nc1nc2c(ncn2COCCO)c(=O)[nH]1 [ACYCLOVIR] | – | – | – | – | – | – | – | 5.00 | – | – | – | > 444 µM | > 222 µM | – | – | – | 5.28 | – | – | – | –
Nc1nc2c(ncn2/C=C2\CC2(F)CO)c(=O)[nH]1 (stereo unspecified) | < 4.00 | > 100 µM | < 4.70 | < 4.30 | < 4.70 | < 4.00 | > 100 µM | 4.05 | > 100 µM | > 398 µM | > 6.49 | > 400 µM | > 199 µM | > 100 µM | < 4.30 | < 4.10 | – | < 4.10 | < 4.10 | < 4.10 | –
Nc1ncnc2c1ncn2/C=C1\CC1(F)CO (stereo unspecified) | 5.64 | > 100 µM | – | < 4.30 | 4.82 | 4.70 | > 100 µM | 4.52 | > 100 µM | > 417 µM | – | > 400 µM | > 209 µM | > 100 µM | < 4.30 | < 4.78 | – | < 4.10 | < 4.10 | < 4.08 | CC50 [18]: > 100 µM; pEC50 [19]: 5.12
Cc1cn(/C=C2\CC2(F)CO)c(=O)[nH]c1=O (stereo unspecified) | < 4.00 | > 100 µM | < 4.70 | < 4.30 | < 4.70 | < 4.00 | > 100 µM | 4.40 | > 100 µM | > 442 µM | < 3.66 | > 400 µM | > 221 µM | > 100 µM | < 4.30 | < 3.35 | – | < 4.10 | < 4.10 | < 3.35 | –
